Results published in ChEMBL document CHEMBL2163312, “Virtual screening identifies novel sulfonamide inhibitors of ecto-5'-nucleotidase” (J Med Chem, 2012).

Molecular target: T1, 5'-nucleotidase (Rattus norvegicus, UniProt P21588)
T1 sequence (P21588 whole entry): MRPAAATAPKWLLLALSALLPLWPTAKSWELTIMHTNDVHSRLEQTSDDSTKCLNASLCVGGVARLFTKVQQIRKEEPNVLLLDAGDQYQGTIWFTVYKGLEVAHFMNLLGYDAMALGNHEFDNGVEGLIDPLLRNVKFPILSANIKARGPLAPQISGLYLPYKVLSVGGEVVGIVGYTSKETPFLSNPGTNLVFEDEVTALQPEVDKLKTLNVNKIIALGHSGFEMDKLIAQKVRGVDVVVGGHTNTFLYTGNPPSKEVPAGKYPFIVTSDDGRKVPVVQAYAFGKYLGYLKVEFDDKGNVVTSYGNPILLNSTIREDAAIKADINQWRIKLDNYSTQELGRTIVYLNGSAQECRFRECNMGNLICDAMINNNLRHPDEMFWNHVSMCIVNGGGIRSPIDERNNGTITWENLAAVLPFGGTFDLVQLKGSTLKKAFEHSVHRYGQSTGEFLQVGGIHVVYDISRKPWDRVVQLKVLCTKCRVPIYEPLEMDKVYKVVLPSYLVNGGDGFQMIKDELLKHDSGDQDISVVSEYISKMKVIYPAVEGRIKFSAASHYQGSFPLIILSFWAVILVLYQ
Test: Inhibition of rat recombinant ecto-5'-nucleotidase using [3H]AMP substrate
In short: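 Purified recombinant rat enzyme in a radioactive assay with [3H]AMP as substrate at 5 μM (near Km). Compounds were screened first at 100 and 10 μM. Full concentration–response curves were run for potent compounds to obtain IC50. Inhibition mechanism: 10 substrate concentrations at three inhibitor concentrations, with velocity normalized to Vmax without inhibitor.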

SMILES | IC50
NS(=O)(=O)c1ccc(N/N=C/c2ccc(O)cc2)c([N+](=O)[O-])c1 | 8.03 µM
NS(=O)(=O)c1ccc(NC(=O)c2cc3cc(Cl)cc(Cl)c3oc2=O)cc1 | 74.8 µM
NS(=O)(=O)c1ccc(N/N=C/c2cccc(Oc3ccccc3)c2)c([N+](=O)[O-])c1 | 3.99 µM
NS(=O)(=O)c1ccc(N/N=C/c2ccccc2O)c([N+](=O)[O-])c1 | 9.46 µM
Cc1oc(-c2ccc(Cl)cc2)cc1C(=O)Nc1ccc(S(N)(=O)=O)cc1 | 45.1 µM
NS(=O)(=O)c1ccc(N/N=C/c2c(O)ccc3ccccc23)c([N+](=O)[O-])c1 | 6.54 µM
O=C(NC(=S)Nc1ccc(S(=O)(=O)c2ccc(NC(=S)NC(=O)c3ccccc3)cc2)cc1)c1ccccc1 | 7.1 µM
NS(=O)(=O)c1cc(Cl)c(NC(=O)c2c(O)[nH]c3ccccc3c2=O)c(Cl)c1 | 15.5 µM
COc1cccc2cc(C(=O)Nc3ccc(S(N)(=O)=O)cc3)c(=O)oc12 | 16.6 µM
NS(=O)(=O)c1ccc(N/N=C/c2cccc(O)c2)c([N+](=O)[O-])c1 | 18.4 µM
Cc1c(NC(=O)c2ccc3c(c2)NC(=O)CO3)c(=O)n(-c2ccccc2)n1C | 50.9 µM
CCOc1ccc(C(=O)NC(=S)Nc2ccc(S(N)(=O)=O)cc2)cc1Cl | 46.5 µM
